ChEMBL document CHEMBL4699546, “Synthesis and structure-activity relationships for tetrahydroisoquinoline-based inhibitors of Mycobacterium tuberculosis” (Bioorg Med Chem, 2020)
Values after ≈ are worked out from the molar mass of the structure shown.

Key:
[1] = Inhibition of Mycobacterium smegmatis ATPsynthase; set-up: species or system Mycolicibacterium smegmatis
[2] = Inhibition of human ATPsynthase
[3] = test system: Mycobacterium tuberculosis; assay: Antimycobacterial activity against Mycobacterium tuberculosis H37Rv ATCC 27294 assessed as reduction in bacterial growth incubated for 4 days under aerobic condition by alamar blue based fluorescence assay; assay type: functional; conditions: H37Rv ATCC 27294, 96 h, time 4 day
Method in brief: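 Replicating aerobic culture of M.tb H37Rv, MABA read-out; value is the minimum inhibitory concentration in µg/mL; assay run at the Institute for Tuberculosis Research, University of Illinois at Chicago.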

[4] = test system: Mycobacterium tuberculosis; assay: Antimycobacterial activity against Mycobacterium tuberculosis H37Rv ATCC 27294 assessed as reduction in bacterial growth incubated for 10 days in under anaerobic condition by luminometric assay; assay type: functional; conditions: H37Rv ATCC 27294, 240 h, time 10 day
Method in brief: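 Growth inhibition of M.tb H37Rv under non-replicating conditions (LORA), reported as minimum inhibitory concentration in µg/mL; tested at the Institute for Tuberculosis Research, University of Illinois at Chicago.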

[5] = test system: Vero; assay: Cytotoxicity against African green monkey Vero cells assessed as reduction in cell viability incubated for 72 hrs by MTS-PMS assay; assay type: cell-based; conditions: Chlorocebus sabaeus
Method in brief: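 Mammalian cytotoxicity measured in Vero (green monkey kidney epithelial) cells; value reported as IC50 in µg/mL.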

[6] = Metabolic stability in human liver microsomes assessed as intrinsic clearance; assay type: ADME, Microsome
[7] = Metabolic stability in mouse liver microsomes assessed as intrinsic clearance; assay type: ADME, Microsome
[8] = test system: ATP synthase (human vs Mycobacterium smegmatis); assay: Selectivity index, ratio of IC50 for human ATPsynthase to IC50 for Mycobacterium smegmatis ATPsynthase; assay type: toxicity; conditions: read-out: Ratio IC50

| Compound | IC50 [1] [µg/mL] | IC50 [2] [µg/mL] | MIC90 [3] [µg/mL] | MIC90 [4] [µg/mL] | IC50 [5] [µg/mL] | CLH [6] [mL/h/kg] | CLH [7] [mL/h/kg] | selectivity ratio [8] |
| --- | --- | --- | --- | --- | --- | --- | --- | --- |
| Cc1ccc(N2CCN(C)CC2)c2c1CCN(C(=O)N1CCC(Oc3ccccc3C(F)(F)F)CC1)C2 | 6.2 (≈ 12 µM) | 48 (≈ 92.9 µM) | – | – | – | – | – | – |
| Cc1cc(Cl)ccc1-c1ccc(CN2CCc3c(C)ccc(N4CCN(C)CC4)c3C2)nc1 | – | – | 0.79 (≈ 1.71 µM) | 5.2 (≈ 11.3 µM) | 14 (≈ 30.4 µM) | 5.52 | 14.3 | – |
| Cc1cc(Cl)ccc1-c1ccc(N2CCc3c(C)ccc(N4CCN(C)CC4)c3C2)nc1 | 5.5 (≈ 12.3 µM) | 23 (≈ 51.5 µM) | 1.9 (≈ 4.25 µM) | 2.4 (≈ 5.37 µM) | 22 (≈ 49.2 µM) | 1.32 | 2.1 | – |
| Cc1ccc(N2CCN(C)CC2)c2c1CCN(C(=O)Nc1ccc(-c3cc(C(F)(F)F)cc(C(F)(F)F)c3)cn1)C2 | 14 (≈ 24.2 µM) | 13 (≈ 22.5 µM) | – | – | – | – | – | – |
| COc1ccc(N2CCN(C)CC2)c2c1CCN(c1ccc(-c3cc(C(F)(F)F)cc(C(F)(F)F)c3)cn1)C2 | – | – | 7.9 (≈ 14.3 µM) | 12 (≈ 21.8 µM) | 19 (≈ 34.5 µM) | – | – | – |
| CCc1ccc(N2CCN(C)CC2)c2c1CCN(C(=O)Nc1ccc(-c3ccc(C(F)(F)F)cc3)cn1)C2 | 2.2 (≈ 4.2 µM) | 7.2 (≈ 13.8 µM) | – | – | – | 6.42 | 48.6 | – |
| Cc1cc(Cl)ccc1-c1ccc(NC(=O)N2CCc3c(F)ccc(N4CCN(C)CC4)c3C2)nc1 | 1.8 (≈ 3.64 µM) | 17 (≈ 34.4 µM) | – | – | – | 3 | 3.9 | – |
| CN1CCN(c2cccc3c2CN(Cc2ccc(-c4ccc(Cl)cc4)cn2)CC3)CC1 | 7.2 (≈ 16.6 µM) | > 500 | – | – | – | 7.26 | 14.3 | > 70 |
| Cc1ccc(N2CCN(C)CC2)c2c1CCN(c1ccc(-c3ccc(C(C)(C)C)cc3)cn1)C2 | – | – | 1.4 (≈ 3.08 µM) | 3.4 (≈ 7.48 µM) | 18 (≈ 39.6 µM) | 2.46 | 3.36 | – |
| COc1ccc(N2CCN(C)CC2)c2c1CCN(C(=O)Nc1ccc(-c3ccc(Cl)cc3Cl)cn1)C2 | 3 (≈ 5.7 µM) | 27 (≈ 51.3 µM) | – | – | – | 2.88 | 35 | – |
| CN1CCN(c2cccc3c2CN(C(=O)Nc2ccc(-c4ccc(OC(F)(F)F)cc4)cn2)CC3)CC1 | 6.2 (≈ 12.1 µM) | > 500 | – | – | – | – | – | > 80 |
| COc1ccc(N2CCN(C)CC2)c2c1CCN(Cc1ccc(-c3ccc(Cl)cc3C)cn1)C2 | – | – | 1.8 (≈ 3.77 µM) | 6.1 (≈ 12.8 µM) | 12 (≈ 25.2 µM) | – | – | – |
| COc1ccc(N2CCN(C)CC2)c2c1CCN(C(=O)Nc1ccc(-c3ccc(Cl)cc3C)cn1)C2 | 6.3 (≈ 12.4 µM) | 20 (≈ 39.5 µM) | – | – | – | – | – | – |
| Cc1ccc(N2CCN(C)CC2)c2c1CCN(C(=O)N1CCC(Oc3ccc(OC(F)(F)F)cc3)CC1)C2 | – | – | – | – | – | 2.88 | 2.4 | – |
| COc1nc2ccc(Br)cc2cc1[C@@H](c1ccccc1)[C@@](O)(CCN(C)C)c1cccc2ccccc12 [BEDAQUILINE] | – | > 1000 | – | – | – | – | – | – |
